Source: PubChem
MEKK3 PB1 HTS = modulators of MEKK3-MEK5 PB1 binding, primary screen, biochemical, wildtype MEKK3, multiplex bead flow cytometry, Alexa488-MEK5 | Mitogen-activated protein kinase kinase kinase 3 (Homo sapiens), Q99759 | bead-based flow cytometry, Alexa488-MEK5 binding to MEKK3; actives lie on both sides; 0 = blocked by unlabeled MEK5, 100 = vehicle | binding response (% of control), % at 10 µM | hit rate 1.4% among 290,000;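 active = binding response more than 3 SD above or below the average of its plate-row segment, actives on both sides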;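 also: Alexa488 bead fluorescence after subtracting the streptavidin-only scavenger bead signal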
MEKK2wt PB1 HTS = modulators of MEK5 binding to wildtype MEKK2, primary screen, biochemical, multiplex bead flow cytometry, Alexa488-MEK5; binding response (% of control), % at 10 µM; Alexa488-MEK5 binding to MEKK2 WT; actives lie on both sides; hit rate 1.1% among 290,000; in the data active = binding response below about 67% or above about 130%
B2AR ag = beta2AR agonists driving receptor internalization, primary screen, cell-based, FAP fluorogen, flow cytometry; hit rate 0.43% among 340,000; Am2.2-beta2AR cells; response, % (concentration not given with the values);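 active = response above a set limit, near 3 SD of response in nonfluorescent compounds, cut at about 42% in these data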
Target sequence (P07550 whole entry, looked up): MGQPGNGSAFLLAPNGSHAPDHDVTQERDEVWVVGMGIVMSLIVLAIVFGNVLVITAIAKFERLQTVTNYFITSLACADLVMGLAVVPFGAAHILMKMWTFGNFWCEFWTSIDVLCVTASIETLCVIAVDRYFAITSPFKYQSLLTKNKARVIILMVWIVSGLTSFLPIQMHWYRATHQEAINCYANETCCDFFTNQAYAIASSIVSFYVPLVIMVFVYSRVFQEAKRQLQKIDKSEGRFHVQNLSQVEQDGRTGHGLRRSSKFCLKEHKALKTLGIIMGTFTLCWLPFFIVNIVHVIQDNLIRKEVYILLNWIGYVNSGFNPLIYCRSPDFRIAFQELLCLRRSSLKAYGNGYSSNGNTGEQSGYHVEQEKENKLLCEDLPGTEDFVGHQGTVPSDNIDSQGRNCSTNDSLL
MEKK2mut PB1 HTS = MEK5 binding signal on mutant MEKK2 PB1, primary screen, biochemical, multiplex bead flow cytometry, Alexa488-MEK5; Alexa488-MEK5 binding to MEKK2 mutant; percent response, % at 10 µM; hit rate 0.35% among 290,000; AID 1530, 2009; in the data active = percent response above about 24%, passing the limit was not always enough
ATG4B inhibitor = ATG4B protease inhibitors, primary screen, biochemical, fluorescence, uHTS. ATG4B cleavage of LC3-PLA2, NBD-HPC fluorescence, 1 h. hit rate 0.51% among 340,000. inhibition, % at 8.33 µM. AID 504462, 2011; in the data active = inhibition above about 40%
Dynein cargo inh = inhibitors of GR-EGFP nuclear translocation, primary screen, dynein cargo transport inhibitor project, imaging, high-content, 3617.4 mouse cells. test concentration mostly 20 µM; stimulated with dexamethasone, 1 µM; stronger effect = lower value. z-score, hits read low. hit rate 0.47% among 220,000. AID 1381, 2008;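 active = plate z-score of nuclear minus cytoplasmic receptor signal below a set negative limit, without overly bright fluorescence or cell loss, cut at about -3.5 in these data, passing the limit was not always enough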;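 also: z-score of nuclear minus cytoplasmic ring GR-EGFP intensity difference per well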
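Buffer or medium: tet-free medium with charcoal-stripped serum / Also added: dexamethasone agonist, 1.0 µM final, for 30 min / Timing: induction 48 h, compound 1 h, agonist 30 min / Measured by: high-content fluorescence imaging after fixation / Read-out: nuclear-to-cytoplasmic GR-EGFP distribution per well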
Dynein confirm = dynein cargo transport inhibitors, GR-EGFP translocation, confirmation, imaging, high-content imaging, GR-EGFP cells. shares compounds with Dynein cargo inh. 3617.4 GR-EGFP nuclear translocation imaging, dexamethasone-induced. calls only at 20 µM. hit rate 69% among 1,000;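 active = inhibition of receptor movement into the nucleus at or above a set limit in both runs, with normal cell brightness and cell count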;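 also: dexamethasone at 1 µM final in well for 30 min; nuclear minus cytoplasmic GR-EGFP mean intensity difference in channel 2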
MEKK2wt confirm = modulators of MEK5 binding to wildtype MEKK2, confirmation, biochemical, single concentration, multiplex bead flow cytometry | hit rate 2.4% among 5,900 | Alexa488-MEK5 binding to MEKK2 WT; actives lie on both sides | shares compounds with MEKK3 PB1 HTS | binding response (% of control), % at 10 µM; in the data active = binding response below about 16% or above about 210%; inactive = in between
MEKK2mut-MEK5 = mutant MEKK2 PB1-MEK5 binding signal retest – biochemical, single concentration, multiplex bead flow cytometry, confirmation. hit rate 2% among 5,900. shares compounds with MEKK3 PB1 HTS. Alexa488-MEK5 binding to MEKK2 mutant. percent response, % at 10 µM. AID 1893, 2009; in the data active = percent response mostly above about 71%, no sharp cut-off; inactive = mostly below about 38%;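 also: higher means compound restores mutant binding toward wildtype level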
MEKK3-MEK5 inh = MEKK3 wild-type PB1 binding to MEK5, inhibitors, confirmation, biochemical, bead multiplex flow cytometry, single concentration, wildtype; shares compounds with MEKK3 PB1 HTS; Alexa488-MEK5 binding to MEKK3; stronger effect = lower value; binding response (% of control), % at 10 µM; hit rate 1.8% among 5,900; AID 1894, 2009;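 active = binding response below 72% of control, or above a set upper limit, though filed actives all read lower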;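 also: 100% = DMSO only wells and 0% = binding blocked by excess unlabeled MEK5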
B2AR ag CP1 = beta2AR agonists via receptor internalization, confirmation, cell-based, FAP fluorogen, flow cytometry, single point, cherry pick 1. Am2.2-beta2AR cells, FAP surface receptor; stronger effect = lower value. shares compounds with B2AR ag. percent response (surface receptor), % at 10 µM. hit rate 25% among 1,100;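 active = surface receptor percent response at or below 58%, roughly 3 SD from nonfluorescent compounds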
B2AR FAP counter = flagged in Am2.2 fluorescence counterscreen for beta-2AR agonists; shares compounds with B2AR ag; Am2.2 cells, FAP fluorogen flow cytometry; stronger effect = lower value; calls only at 10 µM; 1,100 tested, under 10 active;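 active = percent response below a set limit in fluorescence channel 1 and below 50% in channel 8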
ATG4B conf = ATG4B protease inhibitors, retest, confirmation, biochemical, fluorescence, single concentration. shares compounds with ATG4B inhibitor. ATG4B protease fluorescent substrate cleavage assay. inhibition, % at 8.33 µM. hit rate 92% among 320. AID 504757, 2011; in the data active = inhibition above about 39%
PLA2 ctr = PLA2 enzyme inhibition, counter-screen for ATG4B inhibitor project, biochemical, single concentration, uHTS hits; shares compounds with ATG4B inhibitor; purified PLA2, NBD-C6-HPC fluorescence, 45 min; inhibition, % at 8.33 µM; hit rate 66% among 1,600; in the data active = inhibition above about 50%
Target sequence (P04054 whole entry, looked up): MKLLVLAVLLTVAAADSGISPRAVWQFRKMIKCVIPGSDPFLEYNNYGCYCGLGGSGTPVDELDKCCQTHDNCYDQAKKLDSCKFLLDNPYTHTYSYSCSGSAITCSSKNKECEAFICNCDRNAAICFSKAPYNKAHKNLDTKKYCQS
Numbers without * were called inactive; i = inactive; ? = inconclusive; . = no result shown; + = active, no number. A selection: hits, their analogues and other compounds. The true share with any hit is near 2.9%.

SMILES | MEKK3 PB1 HTS | MEKK2wt PB1 HTS | B2AR ag | MEKK2mut PB1 HTS | ATG4B inhibitor | Dynein cargo inh | Dynein confirm | others
O=C(Oc1ccccc1)c1cccc(COC(=O)c2cnccn2)c1 | 107 | 106 | 7 | 3 | 7 | -4.1 | i
CN(C)CC(C(=O)c1ccccc1)c1ccccc1 (stereo unspecified) | 95 | 99 | 56* | -3 | 4 | -3.7* | + | B2AR ag CP1=82;B2AR FAP counter=i
COc1ccc(C2/C=C\CN(S(=O)(=O)c3ccc(C)cc3)CC(=O)N2Cc2ccc(F)cc2)cc1 (stereo unspecified) | 129* | 158* | 3 | 2 | -6 | -0.67 | . | MEKK2wt confirm=102;MEKK2mut-MEK5=1;MEKK3-MEK5 inh=100
CC1=C(C(N)=O)C(c2ccccc2F)n2nc(CCCO)nc2N1 (stereo unspecified) | 103 | 104 | 1 | 4 | 5 | . | .
CC(=O)OCCNc1cc(SCc2ccco2)c2nonc2c1[N+](=O)[O-] | 146* | 113 | 23 | 1 | -4 | -5.8* | + | MEKK2wt confirm=107;MEKK2mut-MEK5=6;MEKK3-MEK5 inh=106
CCN(CC)S(=O)(=O)c1cccc(NC(=O)C2CC(=O)N(c3ccc4c(c3)OCCO4)C2)c1 (stereo unspecified) | . | . | -5 | . | -11 | . | .
Cc1cccc(NC(=O)CN2C(=O)N/C(=C/c3ccc(C)s3)C2=O)c1 | 125 | 102 | -29 | 1 | 8 | -4.5 | ?
O=C1ON=C(c2ccccc2)/C1=C/c1ccc(-c2ccccc2[N+](=O)[O-])o1 | 102 | 101 | 96* | 0 | 69* | -5.9* | + | PLA2 ctr=51*
Fc1ccc(CNc2nc(-c3ccco3)cc(C(F)(F)F)n2)cc1 | 110 | 100 | -1 | 3 | 41* | -4.4* | i | PLA2 ctr=52*
O=C(Nc1ccccn1)C1(c2cccs2)CCOCC1 | 90 | 92 | 7 | -1 | 4 | 0.73 | .
O=C(c1cc(-c2ccccc2O)on1)N1CCc2ccccc2C1 | 97 | 93 | -3 | -2 | 32 | 0.41 | .
O=C(O)c1ccc(NC2=C/C(=N/S(=O)(=O)c3ccccc3)c3ccccc3C2=O)cc1 | 101 | 100 | 23 | 0 | 43* | -4.2* | + | ATG4B conf=61*;PLA2 ctr=-9
COc1cc(C(=O)NC(=S)Nc2ccc([N+](=O)[O-])cc2C)cc(OC)c1OC | 97 | 98 | 5 | 1 | -18 | -0.33 | .
CCn1nc([N+](=O)[O-])c(C(C#N)c2nc3cc(C(F)(F)F)ccc3s2)c(Cl)c1=O (stereo unspecified) | 103 | 101 | -12 | 1 | 99* | -4.4* | + | PLA2 ctr=101*
COC(=O)/C=C1\NCCNC1=O | 100 | 108 | -2 | -2 | 6 | 0.0088 | .
O=C(SCC(O)C(O)CS)c1cccs1 (stereo unspecified) | 84 | 77 | -2 | -2 | -18 | -0.87 | .
CCN(CC)CCNC(=O)c1cc(-c2cccnc2)nc2ccc(S(=O)(=O)N3CCC(C)CC3)cc12 | 104 | 122 | 19 | 6 | -7 | . | . | B2AR ag CP1=92;B2AR FAP counter=i
Cc1cc(S(=O)(=O)N2CCCCC2)ccc1OCC(=O)Nc1ccccc1 | 103 | 108 | 10 | 7 | -4 | . | . | B2AR ag CP1=102;B2AR FAP counter=i
Cc1nc([N+](=O)[O-])c(Br)n1CC(=O)c1ccc2ccccc2c1 | 104 | 105 | 43* | 6 | 9 | -4.3* | + | B2AR ag CP1=78;B2AR FAP counter=i
Cc1ccc(-c2nc3ncccc3o2)cc1NC(=O)c1ccc([N+](=O)[O-])o1 | 106 | 107 | 11 | 6 | -8 | . | .
O=C(CN(c1cccc(C(F)(F)F)c1)S(=O)(=O)c1ccc(Cl)c([N+](=O)[O-])c1)NCc1ccccc1Cl | 110 | 112 | 23 | 0 | 54* | -3.7* | i | PLA2 ctr=53*
Cc1nnc(SCC(=O)N2c3ccccc3CC2C)s1 (stereo unspecified) | 98 | 104 | -3 | 1 | -5 | -0.81 | .
O=C1C(O)CC2c3ccccc3CC3(CCCC3)N12 (stereo unspecified) | 74 | 81 | 7 | -22 | 2 | -0.58 | . | B2AR ag CP1=117;B2AR FAP counter=i
COC(=O)c1ccc(C(=O)OC)c(-n2c(=O)c3ccccc3c3ccccc3c2=O)c1 | 106 | 107 | 54* | 3 | -1 | -5.1* | + | B2AR ag CP1=105;B2AR FAP counter=i
CCCNC(=O)c1nnsc1S(=O)(=O)c1ccc(Cl)cc1 | 100 | 96 | 81* | -2 | 3 | -4.2* | + | B2AR ag CP1=55*;B2AR FAP counter=i
